Test results published in paper PMC6719797 (Bioorganic & medicinal chemistry letters, 2019).

What was measured:
human UCK2 [1] = biological target: T1, human UCK2 (Homo sapiens, UniProt Q9BZX2); type: biochemical; details: kinetic analysis
T1 sequence (Q9BZX2 1-261): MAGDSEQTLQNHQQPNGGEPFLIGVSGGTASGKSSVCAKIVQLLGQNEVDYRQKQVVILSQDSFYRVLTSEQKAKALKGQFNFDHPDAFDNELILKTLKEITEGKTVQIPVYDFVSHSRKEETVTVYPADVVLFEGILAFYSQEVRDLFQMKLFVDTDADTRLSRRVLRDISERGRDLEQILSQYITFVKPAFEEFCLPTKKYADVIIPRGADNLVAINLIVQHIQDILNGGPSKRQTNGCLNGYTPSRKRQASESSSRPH
Outline: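 C-terminally His6-tagged human UCK2 was purified by Ni-NTA and then ion-exchange chromatography. UCK2-generated ADP was coupled through pyruvate kinase and lactate dehydrogenase, and NADH consumption was followed continuously at 340 nm. To determine the mode of inhibition, uridine or ATP was titrated at several fixed inhibitor concentrations, and Ki values were derived for each substrate.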

human UCK2 [2] = biological target: T1, human UCK2; experiment: ADP-Glo kinase assay for UCK2 activity; type: biochemical; details: for IC50 obtained from validation experiments: retested in the ADP-Glo assay, unit given
A549 cells = experiment: 5-EU uptake assay in A549 cells; type: cell-based
K562 cells = experiment: 5-EU uridine salvage assay; type: cell-based; details: for %Inhibition at highest tested concentration (EU assay): K562 cells, 50 µM compound, 5-EU salvage
Outline: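 K562 cells, untreated or pre-treated with the DHODH inhibitor GSK983, were given 5-ethynyl-uridine (5-EU) with test compound at a fixed concentration (50 µM). Salvaged 5-EU incorporated into cellular RNA was detected with a fluorescent click probe. Dipyridamole (20 µM) served as the uridine-salvage inhibitor control.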

DNA polymerase eta = details: read-out: IC50 DNA polymerase eta; ref PubChem; cited from earlier work
CMPK1 = biological target: T2, CMPK1 (Homo sapiens, UniProt P30085); experiment: ADP-Glo screen for CMPK1; type: biochemical; details: analogous ADP-Glo screen
T2 sequence (P30085 1-196): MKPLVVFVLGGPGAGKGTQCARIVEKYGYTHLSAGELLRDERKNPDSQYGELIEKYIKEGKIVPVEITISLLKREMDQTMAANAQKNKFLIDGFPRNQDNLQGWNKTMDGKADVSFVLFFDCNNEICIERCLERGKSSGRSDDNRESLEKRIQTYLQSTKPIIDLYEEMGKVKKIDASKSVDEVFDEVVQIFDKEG

DNA polymerase beta = details: read-out: IC50 DNA polymerase beta; HTS hit; ref PubChem; cited from earlier work
DNA polymerase iota = details: read-out: IC50 DNA polymerase iota; HTS hit; ref PubChem; cited from earlier work
DNA polymerase kappa = details: read-out: IC50 DNA polymerase kappa; ref PubChem; cited from earlier work
[3] = substrate: O=c1ccn([C@@H]2O[C@H](CO)[C@@H](O)[C@H]2O)c(=O)[nH]1; experiment: ADP-Glo kinase assay for UCK2 activity; type: biochemical, human; details: other: steady state conditions, named substrate varied

Molecule: Cc1ccc(-c2nc3c(c(SCC(=O)Nc4cccc(C(=O)O)c4)n2)Cc2cccc(C)c2O3)cc1 [compound 20874830]
- Mode of inhibition with respect to uridine and ATP (human UCK2 [1]): primarily non-competitive

Molecule: Nc1ncnc2c1ncn2[C@@H]1O[C@H](COP(=O)(O)OP(=O)(O)OP(=O)(O)O)[C@@H](O)[C@H]1O [ATP]
- Km (human UCK2 [2]; read-out: KM (UCK2 substrate), steady state conditions, named substrate varied): 61 ± 1 µM

Molecule: OCCN(CCO)c1nc(N2CCCCC2)c2nc(N(CCO)CCO)nc(N3CCCCC3)c2n1 [Dipyridamole, dipyridamole]
- Inhibition of 5-EU uptake (A549 cells): inhibits 5-EU uptake in a dose-dependent manner

Molecule: COc1cccc(NC(=O)CSCn2[nH]nc3c(=O)nc(Cc4ccc(F)cc4)nc2-3)c1 [135546734–3]
- %Inhibition at highest tested concentration (EU assay) (K562 cells): No inhibition
- IC50 obtained from validation experiments (human UCK2 [2]): completely inactive

Molecule: O=C(N[C@@H]1CCCc2c1[nH]c1ccc(Cl)cc21)c1ccccn1 [GSK983, reference compound]
- Effect on uridine salvage (5-EU assay) (K562 cells; K562 cells treated with GSK983 vs untreated): significantly increased uridine salvage

Molecule: Cc1ccc(-c2nc3c(c(SCC(=O)Nc4ccccc4)n2)Cc2cccc(C)c2O3)cc1 [20874830–1]
- %Inhibition at highest tested concentration (EU assay) (K562 cells): No inhibition

Molecule: Cc1cc(C)cc(NC(=O)CSCn2[nH]nc3c(=O)nc(Cc4ccc(F)cc4)nc2-3)c1 [compound 135546734]
- IC50 (DNA polymerase eta): 79 µM
- Mode of inhibition with respect to uridine and ATP (human UCK2 [1]): similarly non-competitive
- Inhibition of CMPK1 (CMPK1): no inhibition
- inhibition at 50 µM (K562 cells; Homo sapiens, K562, read-out: %Inhibition at highest tested concentration (EU assay), K562 cells, 50 µM compound, 5-EU salvage): ~40%
- IC50 (DNA polymerase beta): 40 µM
- IC50 (DNA polymerase iota): 79 µM

Molecule: O=C(CSCn1[nH]nc2c(=O)nc(Cc3ccc(F)cc3)nc1-2)Nc1ccc(F)cc1 [135546734–2]
- IC50 obtained from validation experiments (human UCK2 [2]): completely inactive

Molecule: O=C(CSc1nc2n(-c3ccc(F)cc3)[nH]cc-2c(=O)n1)Nc1ccc(Br)cc1 [compound 135416439]
- IC50 (DNA polymerase eta): 56 µM
- Mode of inhibition with respect to uridine and ATP (human UCK2 [1]): non-competitive
- IC50 (DNA polymerase kappa): 16 µM

B1: human UCK2 (Homo sapiens) (protein)
chain: T1 sequence (Q9BZX2 1-261)
- Km [3]: 62 ± 5 µM
